Measurements as given in ChEMBL document CHEMBL1154044, “5-Nitro-2-furyl derivative actives against Trypanosoma cruzi: preliminary in vivo studies” (Eur J Med Chem, 2009).

Legend:
Mus musculus [1] = test: Toxicity in CD1 mouse liver at 450 mg/kg, po after 3 days by histological study; type: organism-based; set-up: dose 450 mg/kg, route oral; conditions: in vivo, 72 h
Procedure, shortened: (§1)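 Healthy female CD1 mice (20–22 g), 5–7 per group, given a single oral (intragastric) or i.p. dose in saline:Tween 80 (4:1) vehicle. Sacrificed on day 3 after ether anaesthesia. Organs fixed in 10% aqueous formalin for histology. Scored against untreated animals from no change to +++ (many changes).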

Mus musculus [2] = test: Toxicity in CD1 mouse assessed as increase in weight respect to day zero at 300 mg/kg, ip after 3 days; type: organism-based; set-up: dose 300 mg/kg, route intraperitoneal; conditions: in vivo, 72 h
Procedure, shortened: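 Healthy 2-month-old female CD1 mice (20–22 g, 5–7 per group) received one dose. Oral doses of 450 or 300 mg/kg were given by intragastric syringe; i.p. doses of 300 or 150 mg/kg by injection. Drugs were suspended in saline:Tween 80 (4:1), and a vehicle-only control was included. Mice were weighed and observed daily for 3 days. Weight change is expressed as percent relative to day zero.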

Mus musculus [3] = test: Toxicity in CD1 mouse assessed as glutamic-pyruvate transaminase level at 450 mg/kg, po after 3 days; type: organism-based; set-up: dose 450 mg/kg, route oral; conditions: in vivo, 72 h
Procedure, shortened: (§2)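 Healthy female CD1 mice (5–7 per group) received a single oral dose of 450 mg/kg or an i.p. dose of 300 mg/kg, with vehicle controls. On day 3 they were sacrificed under ether anaesthesia. Blood was drawn from the subclavian artery and kept at 0 °C in EDTA or heparin. Leukocytes, haemoglobin, haematocrit, GPT and GOT were measured within 24 h and compared with normal ranges.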

Mus musculus [4] = test: Toxicity in CD1 mouse kidney at 300 mg/kg, ip after 3 days by histological study; type: organism-based; set-up: dose 300 mg/kg, route intraperitoneal; conditions: in vivo, 72 h; procedure, shortened: as §1
Mus musculus [5] = test: Toxicity in CD1 mouse assessed as increase in weight respect to day zero at 450 mg/kg, po after 3 days; conditions: in vivo, 72 h
Mus musculus [6] = test: Toxicity in CD1 mouse lung at 450 mg/kg, po after 3 days by histological study; type: organism-based; set-up: dose 450 mg/kg, route oral; conditions: in vivo, 72 h; procedure, shortened: as §1
Mus musculus [7] = test: Toxicity in CD1 mouse liver at 300 mg/kg, ip after 3 days by histological study; type: organism-based; set-up: dose 300 mg/kg, route intraperitoneal; conditions: in vivo, 72 h; procedure, shortened: as §1
Mus musculus [8] = test: Toxicity in CD1 mouse assessed as survival at 450 mg/kg, po after 3 days; type: organism-based; set-up: dose 450 mg/kg, route oral; conditions: in vivo, 72 h
Procedure, shortened: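 Healthy 2-month-old female CD1 mice (20–22 g), groups of 5–7, given one oral dose by intragastric syringe or one i.p. injection. Compound suspended in saline:Tween 80 (4:1) with sonication just before dosing; vehicle-treated controls included. Weighed and observed daily over 3 days for skin, physical aspect, activity and faeces; survival recorded at day 3.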

Mus musculus [9] = test: Toxicity in CD1 mouse heart at 450 mg/kg, po after 3 days by histological study; type: organism-based; set-up: dose 450 mg/kg, route oral; conditions: in vivo, 72 h; procedure, shortened: as §1
Mus musculus [10] = test: Toxicity in CD1 mouse assessed as haemoglobin level at 300 mg/kg, ip after 3 days; type: organism-based; set-up: dose 300 mg/kg, route intraperitoneal; conditions: in vivo, 72 h; procedure, shortened: as §2
Mus musculus [11] = test: Toxicity in CD1 mouse assessed as glutamic-pyruvate transaminase level at 300 mg/kg, ip after 3 days; type: organism-based; set-up: dose 300 mg/kg, route intraperitoneal; conditions: in vivo, 72 h; procedure, shortened: as §2
Mus musculus [12] = test: Toxicity in CD1 mouse intestine at 450 mg/kg, po after 3 days by histological study; type: organism-based; set-up: dose 450 mg/kg, route oral; conditions: in vivo, 72 h; procedure, shortened: as §1
Trypanosoma cruzi = test: Growth inhibition of Trypanosoma cruzi Tulahuen 2 epimastigote at 5 uM after 5 days; type: functional; conditions: Trypanosoma cruzi, Tulahuen 2, 120 h; read-out: GI
Mus musculus [13] = test: Toxicity in CD1 mouse assessed as glutamic-oxalacetate transaminase level at 300 mg/kg, ip after 3 days; type: organism-based; set-up: dose 300 mg/kg, route intraperitoneal; conditions: in vivo, 72 h; procedure, shortened: as §2
Mus musculus [14] = test: Toxicity in CD1 mouse assessed as leukocyte level at 300 mg/kg, ip after 3 days; type: organism-based; set-up: dose 300 mg/kg, route intraperitoneal; conditions: in vivo, 72 h; procedure, shortened: as §2
Mus musculus [15] = test: Toxicity in CD1 mouse kidney at 450 mg/kg, po after 3 days by histological study; type: organism-based; set-up: dose 450 mg/kg, route oral; conditions: in vivo, 72 h; procedure, shortened: as §1
Mus musculus [16] = test: Toxicity in CD1 mouse brain at 450 mg/kg, po after 3 days by histological study; type: organism-based; set-up: dose 450 mg/kg, route oral; conditions: in vivo, 72 h; procedure, shortened: as §1
Mus musculus [17] = test: Toxicity in CD1 mouse intestine at 300 mg/kg, ip after 3 days by histological study; type: organism-based; set-up: dose 300 mg/kg, route intraperitoneal; conditions: in vivo, 72 h; procedure, shortened: as §1
Mus musculus [18] = test: Toxicity in CD1 mouse brain at 300 mg/kg, ip after 3 days by histological study; type: organism-based; set-up: dose 300 mg/kg, route intraperitoneal; conditions: in vivo, 72 h; procedure, shortened: as §1
Mus musculus [19] = test: Toxicity in CD1 mouse lung at 300 mg/kg, ip after 3 days by histological study; type: organism-based; set-up: dose 300 mg/kg, route intraperitoneal; conditions: in vivo, 72 h; procedure, shortened: as §1
Mus musculus [20] = test: Toxicity in CD1 mouse assessed as haemoglobin level at 450 mg/kg, po after 3 days; type: organism-based; set-up: dose 450 mg/kg, route oral; conditions: in vivo, 72 h; procedure, shortened: as §2
Mus musculus [21] = test: Toxicity in CD1 mouse assessed as leukocyte level at 450 mg/kg, po after 3 days; type: organism-based; set-up: dose 450 mg/kg, route oral; conditions: in vivo, 72 h; procedure, shortened: as §2
Mus musculus [22] = test: Toxicity in CD1 mouse heart at 300 mg/kg, ip after 3 days by histological study; type: organism-based; set-up: dose 300 mg/kg, route intraperitoneal; conditions: in vivo, 72 h; procedure, shortened: as §1
Mus musculus [23] = test: Toxicity in CD1 mouse assessed as glutamic-oxalacetate transaminase level at 450 mg/kg, po after 3 days; type: organism-based; set-up: dose 450 mg/kg, route oral; conditions: in vivo, 72 h; procedure, shortened: as §2

## CCCCCCCCOC(=O)N/N=C/C=C/c1ccc([N+](=O)[O-])o1
Mus musculus [1]
  Activity: Toxic
Mus musculus [2]
  Activity: 1%
Mus musculus [3]
  Activity: 70.2 IU/L
Mus musculus [4]
  Activity: Non-toxic
Mus musculus [5]
  Activity: 2%
Mus musculus [6]
  Activity: Non-toxic
Mus musculus [7]
  Activity: Toxic
Mus musculus [8]
  Activity: Non-toxic
Mus musculus [9]
  Activity: Non-toxic
Mus musculus [10]
  Activity: 13.4 g/dL
Mus musculus [11]
  Activity: 50.7 IU/L
Mus musculus [12]
  Activity: Non-toxic
Trypanosoma cruzi
  inhibition of growth at 5 µM: 92%
Mus musculus [13]
  Activity: 57 IU/L
Mus musculus [14]
  Activity: 10600 µL⁻¹
Mus musculus [15]
  Activity: Toxic
Mus musculus [16]
  Activity: Non-toxic
Mus musculus [17]
  Activity: Non-toxic
Mus musculus [18]
  Activity: Non-toxic
Mus musculus [19]
  Activity: Non-toxic
Mus musculus [20]
  Activity: 13.9 g/dL
Mus musculus [21]
  Activity: 7750 µL⁻¹
Mus musculus [22]
  Activity: Non-toxic
Mus musculus [23]
  Activity: 84 IU/L
